Measured values as given in ChEMBL document CHEMBL4316598, “Synthesis, antiproliferative and apoptosis induction potential activities of novel bis(indolyl)hydrazide-hydrazone derivatives” (Bioorg Med Chem, 2019).
The source made the active and inactive calls. The calls are words filed in the database; no cut-off is given here.

How the values were obtained:
MCF7 [1] = experiment: Cytotoxicity against human MCF7 cells assessed as reduction in cell viability after 4 hrs by MTT assay; format: functional, cell-based
Method in brief: (§1)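 MTT: 10,000–20,000 cells/well attached for 16 h, then washed twice with serum-free RPMI. Treated with 1–200 µM for 4 h, 3 parallel runs per concentration. MTT added for 2 h; medium partly removed and isopropanol added. A590 read. Viability = (A treated − A doxorubicin)/(A medium − A doxorubicin)×100. Mean of three experiments, triplicate wells each.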

A549 = experiment: Cytotoxicity against human A549 cells assessed as reduction in cell viability after 4 hrs by MTT assay; format: functional, cell-based; method in brief: as §1
MCF7 [2] = experiment: Induction of apoptosis in human MCF7 cells assessed as early apoptotic cells at 1 uM after 8 hrs by annexin-V FITC/propidium iodide staining based flow cytometric analysis relative to control; format: functional
Method in brief: (§2)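 Cells were grown in DMEM with 10% heat-inactivated FBS at 37 °C and 5% CO₂, then plated at 500,000 cells/well in 24-well plates. They were treated from a DMSO stock (DMSO ≤0.1%) for 8, 12 or 16 h. After a PBS wash, cells were resuspended in binding buffer (10 mM HEPES pH 7.4, 2.5 mM CaCl₂, 140 mM NaCl, 0.1% BSA), stained 40 min with FITC-annexin V, then with PI, and run on the flow cytometer immediately. Values are the mean of three independent experiments.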

MCF7 [3] = experiment: Induction of apoptosis in human MCF7 cells assessed as late apoptotic cells at 1 uM after 8 hrs by annexin-V FITC/propidium iodide staining based flow cytometric analysis relative to control; format: functional; method in brief: as §2
MCF7 [4] = experiment: Induction of apoptosis in human MCF7 cells assessed as viable cells at 1 uM after 16 hrs by annexin-V FITC/propidium iodide staining based flow cytometric analysis relative to control; format: functional; details: MCF7, 16 h, read-out: Activity; method in brief: as §2
HeLa [5] = experiment: Induction of apoptosis in human HeLa cells assessed as early apoptotic cells at 1 uM after 8 hrs by annexin-V FITC/propidium iodide staining based flow cytometric analysis relative to control; format: functional; method in brief: as §2
HeLa [6] = experiment: Induction of nitric oxide production in human HeLa cells at 5 uM measured over 8 hrs by Griess reaction based assay relative to control; format: functional
Method in brief: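 Cells seeded at 2×10^6 cells/well for 12 h, then exposed to 1, 5 and 10 μM compound for 8 h at 37 °C. Culture supernatant mixed with Griess reagent (0.002% N-1-naphthyl-ethylenediamine dihydrochloride, 0.5% sulfanilic acid, 14% glacial acetic acid). Nitrite read by absorbance at 550 nm and compared with vehicle group.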

HeLa [7] = experiment: Induction of caspase-dependent apoptosis in human HeLa cells assessed as activation of caspase-3 at 1 to 3 uM after 24 hrs by Western blot analysis; format: functional, cell-based
Method in brief: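 Cleaved caspase-3 immunoblot. Cells were exposed at 1, 3 and 5 µM for 24 h at 37 °C, with paclitaxel 3 µM as positive control. Lysis was in ice-cold Triton X-100 buffer, and protein was measured by BCA. Lysates were separated by electrophoresis, transferred to nitrocellulose and blocked in milk. Primary antibody was applied overnight at 4 °C and secondary for 1 h at 28 °C. Detection was by enhanced chemiluminescence.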

MCF7 [8] = experiment: Induction of caspase-dependent apoptosis in human MCF7 cells assessed as activation of caspase-7 at 1 to 3 uM after 24 hrs by Western blot analysis; format: functional, cell-based
Method in brief: (§3)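 Cells were treated at 1, 3 and 5 µM for 24 h at 37 °C. Lysis was in ice-cold Triton X-100 buffer with protease and phosphatase inhibitors; nuclear proteins were extracted separately. Protein was quantified by BCA. Lysates were separated by electrophoresis, transferred to nitrocellulose and blocked in non-fat milk for 1 h. Primary antibody was applied overnight at 4 °C and secondary for 1 h at 28 °C. Detection was by enhanced chemiluminescence.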

HeLa [9] = experiment: Induction of caspase-dependent apoptosis in human HeLa cells assessed as activation of caspase-6 at 1 to 3 uM after 24 hrs by Western blot analysis; format: functional, cell-based; method in brief: as §3
MCF7 [10] = experiment: Induction of apoptosis in human MCF7 cells assessed as up-regulation of total p53 level at 5 uM after 12 hrs by sandwich ELISA; format: functional, cell-based
Method in brief: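 Cells were treated at 5 µM for 12, 24 and 48 h. Lysis was in ice-cold lysis buffer with 1 mM PMSF (5 min on ice), followed by three freeze-thaw cycles and a 10 min spin at 4 °C. Acetylated and total p53 were measured in the supernatant by kit sandwich ELISA, read at 450 nm. The control index is sample absorbance divided by that of untreated cells at the same time. Values are mean ± SD of triplicate experiments.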

[11] = molecular target: Mitogen-activated protein kinase; ERK1/ERK2 (Homo sapiens) (UniProt P27361+P28482); experiment: Activation of ERK1/2 phosphorylation in human MCF7 cells assessed as increase in ratio of phosphorylated ERK1/2 to total ERK1/2 level at 5 uM in presence of ERK1/2 inhibitor PD98059 by ELISA; format: cell-based
Chain of Mitogen-activated protein kinase; ERK1/ERK2 (Homo sapiens) (P27361 whole entry, looked up): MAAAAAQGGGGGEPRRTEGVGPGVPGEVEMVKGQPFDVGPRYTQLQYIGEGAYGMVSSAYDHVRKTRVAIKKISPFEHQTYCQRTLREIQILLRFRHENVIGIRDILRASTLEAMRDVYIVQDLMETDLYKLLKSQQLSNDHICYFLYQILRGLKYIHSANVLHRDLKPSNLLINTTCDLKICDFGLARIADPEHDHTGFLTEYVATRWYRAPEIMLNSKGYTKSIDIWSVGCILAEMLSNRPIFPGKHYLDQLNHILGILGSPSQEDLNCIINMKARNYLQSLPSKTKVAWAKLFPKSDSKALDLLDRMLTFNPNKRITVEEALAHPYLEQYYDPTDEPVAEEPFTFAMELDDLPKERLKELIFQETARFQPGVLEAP
Chain of Mitogen-activated protein kinase; ERK1/ERK2 (Homo sapiens) (P28482 whole entry, looked up): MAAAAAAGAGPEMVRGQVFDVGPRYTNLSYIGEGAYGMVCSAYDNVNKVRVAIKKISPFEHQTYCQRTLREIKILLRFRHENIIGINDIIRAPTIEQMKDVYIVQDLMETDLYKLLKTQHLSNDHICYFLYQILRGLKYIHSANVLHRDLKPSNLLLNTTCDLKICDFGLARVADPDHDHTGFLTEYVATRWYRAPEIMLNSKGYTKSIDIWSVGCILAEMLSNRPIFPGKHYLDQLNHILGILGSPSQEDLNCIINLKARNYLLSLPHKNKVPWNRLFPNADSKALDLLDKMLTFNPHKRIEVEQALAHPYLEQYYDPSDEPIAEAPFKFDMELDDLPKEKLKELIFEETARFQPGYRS
Method in brief: (§4)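 Cell-based ELISA: HeLa or MCF-7 cells (20×10^3/well) grown overnight at 37 °C, 5% CO2, treated with 5 μM, then fixed and blocked. Probed with rabbit anti-total and anti-phospho P38, JNK or ERK1/2 (1:100), then HRP anti-rabbit IgG. Result is the phospho/total ratio; inhibitor arms use […], […] or SP600125. n=3.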

[12] = molecular target: MAP kinase p38 (Homo sapiens) (UniProt O15264+Q15759+Q16539+P53778); experiment: Activation of MAPK p38 phosphorylation in human HeLa cells assessed as increase in ratio of phosphorylated p38 to total p38 level at 5 uM in presence of p38 kinase inhibitor […] by ELISA; format: cell-based; method in brief: as §4
MCF7 [13] = experiment: Induction of ERK/MAPK signal transduction pathway in human MCF7 cells assessed as increase in p21 level; format: cell-based

Cn1cc(/C=N\NC(=O)c2cn(C)c3ccc(Br)cc23)c2ccccc21
Activity (MCF7 [1]): Dose-dependent effect | IC50 (MCF7 [1]; Homo sapiens, MCF7, 4 h, read-out: IC50): 1190 nM | Activity (A549): Dose-dependent effect | IC50 (A549; Homo sapiens, A549, 4 h, read-out: IC50): 793 to 5490 nM | Activity (MCF7 [2]): 2.26% | Activity (MCF7 [3]): 4.01% | viability at 1 µM (MCF7 [4]): 20.4% | Activity (HeLa [5]): 19.15% | Activity (HeLa [6]): 42.4% | Activity (HeLa [7]): inactive | Activity (MCF7 [8]): inactive | Activity (HeLa [9]): inactive | Activity (MCF7 [10]): Active | Activity [11]: inactive | Activity [12]: inactive | Activity (MCF7 [13]): Active
